Assay results: ChEMBL document CHEMBL1156843, “3,5-Bis(benzylidene)-1-[4-2-(morpholin-4-yl)ethoxyphenylcarbonyl]-4-piperidone hydrochloride: a lead tumor-specific cytotoxin which induces apoptosis and autophagy” (Bioorg Med Chem Lett, 2010)
Activity calls are given as the source filed them. The rule behind the calls is not given here.

Assays:
[1] = system: HL-60; assay: Cytotoxicity against human HL60 cells; format: functional
In short: (§1)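 Each value is the mean of two independent determinations.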

[2] = system: HSC-4; assay: Selectivity index, ratio of CC50 for human normal cells to CC50 for human HSC4 cells; format: functional
In short: (§2)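 Ratio of the mean CC50 over three normal human lines (HGF gingival fibroblasts, HPC pulp cells, HPLF periodontal ligament fibroblasts) to the CC50 for the given tumor line. Each CC50 is the mean of two independent determinations.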

[3] = Cytotoxicity against human HPC cells; format: cell-based
[4] = system: HL-60; assay: Selectivity index, ratio of CC50 for human normal cells to CC50 for human HL60 cells; format: functional; in short: as §2
[5] = Cytotoxicity against human HGF cells; format: cell-based
[6] = system: HSC-4; assay: Cytotoxicity against human HSC4 cells; format: functional; in short: as §1
[7] = Cytotoxicity against human HPLF cells; format: cell-based
[8] = system: HSC-2; assay: Cytotoxicity against human HSC2 cells; format: functional; in short: as §1
[9] = system: HSC-2; assay: Selectivity index, ratio of CC50 for human normal cells to CC50 for human HSC2 cells; format: functional; in short: as §2
[10] = system: HT-29; assay: Cell cycle arrest in human HT-29 cells assessed as accumulation at G1 phase at 5 uM after 48 hrs by flow cytometry; format: functional
In short: (§3)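 HT29 cells plated and grown 48 h to 50–60% confluency, then exposed to compound for 48 h. Cells trypsinized, PBS-washed, fixed overnight in 70% ethanol at 4 °C. Held 1 h on ice, then DNA content read by flow cytometry.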

[11] = system: HT-29; assay: Cell cycle arrest in human HT-29 cells assessed as accumulation at sub-G1 phase at 5 uM after 48 hrs by flow cytometry; format: functional; in short: as §3
[12] = system: HT-29; assay: Cell cycle arrest in human HT-29 cells assessed as accumulation at S phase at 5 uM after 48 hrs by flow cytometry; format: functional; in short: as §3
[13] = system: HSC-2; assay: Induction of acidic organelles formation in human HSC2 cells at 4 to 8 uM after 6 hrs; format: functional, cell-based
In short: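 Acidic organelle formation scored in HSC-2 cells after 6 h exposure; reference condition was culture in Hank's balanced salt solution for 1 h.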

[14] = system: HL-60; assay: Induction of bell-shaped internucleosomal DNA fragmentation in human HL60 cells at 1 to 2 uM after 7 hrs; format: functional, cell-based
[15] = system: HT-29; assay: Cytotoxicity against human HT-29 cells after 96 hrs by MTT assay; format: functional, cell-based; settings: HT-29, 96 h
In short: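 HT29 cells (ATCC) kept in DMEM with 10% fetal calf serum under 5% CO2 at 37 °C. Cells detached with trypsin and seeded at 9000 cells/well, then allowed 24 h to attach. Compound added at a range of concentrations; medium-only wells served as controls. After 96 h, proliferation was estimated from MTT reduction read at 540 nm.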

[16] = system: HT-29; assay: Cell cycle arrest in human HT-29 cells assessed as accumulation at G2/M phase at 5 uM after 48 hrs by flow cytometry; format: functional; in short: as §3
[17] = system: HSC-2; assay: Induction of bell-shaped internucleosomal DNA fragmentation in human HSC2 cells at 2 to 32 uM after 7 hrs; format: functional, cell-based

SMILES	CC50 [1] [µM]	Selectivity Index [2]	CC50 [3] [µM]	Selectivity Index [4]	CC50 [5] [µM]	CC50 [6] [µM]	CC50 [7] [µM]	CC50 [8] [µM]	Selectivity Index [9]	Activity [10] [%]	Activity [11] [%]	Activity [12] [%]	Activity [13]	Activity [14]	IC50 [15] [µM]	Activity [16] [%]	Activity [17]
CN(C)CCOc1ccc(C(=O)N2C/C(=C\c3ccccc3)C(=O)/C(=C/c3ccccc3)C2)cc1.Cl	1	4.1	13	8.5	3.6	2.1	8.9	3.8	2.2	–	–	–	–	–	–	–	–
Cc1ccc(/C=C2\CN(C(=O)c3ccc(OCCN4CCCCC4)cc3)C/C(=C\c3ccc(C)cc3)C2=O)cc1.Cl	2.3	2.2	15	3.8	6	4.1	5.5	2.9	3	–	–	–	–	–	–	–	–
Cc1ccc(/C=C2\CN(C(=O)c3ccc(OCCN4CCOCC4)cc3)C/C(=C\c3ccc(C)cc3)C2=O)cc1.Cl	1.2	12	49	20	10	2	12	1.6	15	–	–	–	–	–	–	–	–
CC[N+](C)(CC)CCOc1ccc(C(=O)N2C/C(=C\c3ccc(Cl)cc3)C(=O)/C(=C/c3ccc(Cl)cc3)C2)cc1.[I-]	64	>1.2	> 400	>4.2	> 400	220	9.4	> 400	0.7	–	–	–	–	–	–	–	–
N[C@@H](Cc1ccc(N(CCCl)CCCl)cc1)C(=O)O	–	>2.5	> 200	>33	> 200	–	> 200	–	>5.7	–	–	–	–	–	–	–	–
Cl.O=C1/C(=C/c2ccccc2)CN(C(=O)c2ccc(OCCN3CCOCC3)cc2)C/C1=C\c1ccccc1	1.2	29	95	58	83	2.4	30	2.4	29	50.5	11.4	25.2	Active	Active	3.75	11.1	inactive
Cl.O=C1/C(=C/c2ccc([N+](=O)[O-])cc2)CN(C(=O)c2ccc(OCCN3CCCCC3)cc2)C/C1=C\c1ccc([N+](=O)[O-])cc1	0.29	6.2	3.9	19	8	0.9	4.9	0.86	6.5	–	–	–	–	–	–	–	–
Cl.O=C1/C(=C/c2ccc([N+](=O)[O-])cc2)CN(C(=O)c2ccc(OCCN3CCOCC3)cc2)C/C1=C\c1ccc([N+](=O)[O-])cc1	0.35	13	8.2	28	12	0.74	9.3	0.76	13	–	–	–	–	–	–	–	–
CCN(CC)CCOc1ccc(C(=O)N2C/C(=C\c3ccc(Cl)cc3)C(=O)/C(=C/c3ccc(Cl)cc3)C2)cc1.Cl	–	>10	> 400	>7.5	230	–	> 400	–	>2.1	–	–	–	–	–	–	–	–
CN(C)CCOc1ccc(C(=O)N2C/C(=C\c3ccc([N+](=O)[O-])cc3)C(=O)/C(=C/c3ccc([N+](=O)[O-])cc3)C2)cc1.Cl	0.31	8.5	5.2	19	7	0.71	5.9	0.93	6.5	–	–	–	–	–	–	–	–
CC[N+](C)(CC)CCOc1ccc(C(=O)N2C/C(=C\c3ccc([N+](=O)[O-])cc3)C(=O)/C(=C/c3ccc([N+](=O)[O-])cc3)C2)cc1.[I-]	29	1.3	130	2.7	93	61	13	67	1.2	–	–	–	–	–	–	–	–
CC[N+](C)(CC)CCOc1ccc(C(=O)N2C/C(=C\c3ccccc3)C(=O)/C(=C/c3ccccc3)C2)cc1.[I-]	82	1.7	170	1.7	160	82	79	130	1.1	–	–	–	–	–	–	–	–
CCN(CC)CCOc1ccc(C(=O)N2C/C(=C\c3ccc(C)cc3)C(=O)/C(=C/c3ccc(C)cc3)C2)cc1.Cl	–	2.5	9.3	7.3	3.6	–	4.6	–	2.6	–	–	–	–	–	–	–	–
CCN(CC)CCOc1ccc(C(=O)N2C/C(=C\c3ccc([N+](=O)[O-])cc3)C(=O)/C(=C/c3ccc([N+](=O)[O-])cc3)C2)cc1.Cl	–	4.6	4.5	20	5	–	5.9	–	5.2	–	–	–	–	–	–	–	–
Cl.O=C1/C(=C/c2ccc(Cl)cc2)CN(C(=O)c2ccc(OCCN3CCOCC3)cc2)C/C1=C\c1ccc(Cl)cc1	36	>22	> 400	> 11	400	18	360	71	>5.5	–	–	–	–	–	–	–	–
CCN(CC)CCOc1ccc(C(=O)N2C/C(=C\c3ccccc3)C(=O)/C(=C/c3ccccc3)C2)cc1.Cl	0.61	3.7	12	12	4.2	2	6	3.1	2.4	–	–	–	–	–	–	–	–
CN(C)CCOc1ccc(C(=O)N2C/C(=C\c3ccc(Cl)cc3)C(=O)/C(=C/c3ccc(Cl)cc3)C2)cc1.Cl	1.7	7.1	11	7.5	23	1.8	4.3	2.3	5.6	–	–	–	–	–	–	–	–
Cc1ccc(/C=C2\CN(C(=O)c3ccc(OCCN(C)C)cc3)C/C(=C\c3ccc(C)cc3)C2=O)cc1.Cl	0.85	3	7.2	7.3	7.9	2.1	3.4	1.4	4.4	–	–	–	–	–	–	–	–
CC[N+](C)(CC)CCOc1ccc(C(=O)N2C/C(=C\c3ccc(C)cc3)C(=O)/C(=C/c3ccc(C)cc3)C2)cc1.[I-]	16	1.4	29	1.5	34	17	8.3	17	1.4	–	–	–	–	–	–	–	–
Cl.O=C1/C(=C/c2ccccc2)CN(C(=O)c2ccc(OCCN3CCCCC3)cc2)C/C1=C\c1ccccc1	1.4	3.2	12	5.7	4.6	2.5	7.4	3	2.7	–	–	–	–	–	–	–	–
Cl.O=C1/C(=C/c2ccc(Cl)cc2)CN(C(=O)c2ccc(OCCN3CCCCC3)cc2)C/C1=C\c1ccc(Cl)cc1	–	>7.9	> 400	>6	> 400	–	340	–	>3.5	–	–	–	–	–	–	–	–
